Measured values: ChEMBL document CHEMBL2434928, “New derivatives of salicylamides: Preparation and antimicrobial activity against various bacterial species” (2013)
Values after ≈ are worked out from the molar mass of the structure shown.

Columns and labels:
Assay type in all cases: functional
[1] = tested on: Mycobacterium kansasii; assay: Antimycobacterial activity against Mycobacterium kansasii DSM 44162 after 7 days; details: DSM 44162, 168 h
Summary of the method: (§1)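 MIC by broth microdilution in Middlebrook 7H9 with ADC enrichment. Compounds were dissolved in DMSO. Inoculum: colonies in sterile water adjusted to 0.5 McFarland, then diluted 1:1000 in sterile water. Drug-free, sterility and medium+DMSO controls were included. Wells were read visually after static incubation in the dark.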

[2] = tested on: Mycobacterium marinum; assay: Antimycobacterial activity against Mycobacterium marinum CAMP 5644 after 21 days; details: CAMP 5644, 504 h; summary of the method: as §1
[3] = tested on: Mycolicibacterium smegmatis; assay: Antimycobacterial activity against Mycobacterium smegmatis ATCC 700084 after 3 days; details: ATCC 700084, 72 h
Summary of the method: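 Middlebrook 7H9 plus ADC broth microdilution MIC, with compounds in DMSO. Colonies were suspended in sterile water to 0.5 McFarland, then diluted 1:1000 in sterile water. Drug-free, sterility and DMSO controls were included. The visual read followed 3 days of static aerobic incubation at 37 °C in darkness.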

[4] = tested on: Pasteurella multocida; assay: Antimicrobial activity against Pasteurella multocida clinical isolate after 24 hrs by broth microdilution method
Summary of the method: (§2)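 Broth microdilution MIC in Mueller–Hinton broth, per modified NCCLS guidelines. Strains were grown on nutrient agar with 5% ovine blood. Colonies were suspended in PBS (pH 7.2–7.3), adjusted to 0.5 McFarland, then diluted 1:20 in MH broth. Compounds were in DMSO, ≤2.5% final. Drug-free, sterility and DMSO controls were included.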

[5] = tested on: Clostridium perfringens; assay: Antimicrobial activity against Clostridium perfringens CNCTC 5770 after 24 hrs by broth microdilution method; details: CNCTC 5770, 24 h
Summary of the method: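 Colonies grown on blood agar (nutrient agar, 5% ovine blood) were suspended in PBS pH 7.2–7.3, set to 0.5 McFarland, and diluted 1:20 in MH broth for the final inoculum. Compounds were in DMSO (≤2.5% final), tested by NCCLS-modified microdilution with drug-free, sterility and DMSO controls.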

[6] = tested on: Staphylococcus aureus; assay: Antimicrobial activity against methicillin-resistant Staphylococcus aureus 3202 after 24 hrs by broth microdilution method; details: Staphylococcus aureus, 3202, 24 h
Summary of the method: (§3)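 Colonies grown on nutrient agar with 5% ovine blood were suspended in PBS (pH 7.2–7.3), adjusted to 0.5 McFarland, and diluted 1:20 in Mueller–Hinton broth. Compounds were dissolved in DMSO (final ≤2.5%) and tested by NCCLS-modified broth microdilution with drug-free, sterility and broth+DMSO controls.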

[7] = tested on: Staphylococcus aureus; assay: Antimicrobial activity against methicillin-resistant Staphylococcus aureus 630 after 24 hrs by broth microdilution method; details: Staphylococcus aureus, 630, 24 h; summary of the method: as §3
[8] = tested on: Staphylococcus aureus; assay: Antimicrobial activity against methicillin-resistant Staphylococcus aureus 63718 after 24 hrs by broth microdilution method; details: Staphylococcus aureus, 63718, 24 h; summary of the method: as §3
[9] = tested on: Bacillus cereus; assay: Antimicrobial activity against Bacillus cereus ATCC 14579 after 24 hrs by broth microdilution method; details: ATCC 14579, 24 h; summary of the method: as §2
[10] = tested on: Staphylococcus aureus; assay: Antimicrobial activity against Staphylococcus aureus ATCC 29213 after 24 hrs by broth microdilution method; details: ATCC 29213, 24 h; summary of the method: as §2

| SMILES | MIC [1] [µM] | MIC [2] [µM] | MIC [3] [µM] | MIC [4] [µM] | MIC [5] [µM] | MIC [6] [µM] | MIC [7] [µM] | MIC [8] [µM] | MIC [9] [µM] | MIC [10] [µM] |
| --- | --- | --- | --- | --- | --- | --- | --- | --- | --- | --- |
| O=C(Nc1ccc(C(F)(F)F)cc1)c1cc(Cl)ccc1O | 1.58 (≈ 0.499 µg/mL) | ≤ 0.4 | 12.7 (≈ 4 µg/mL) | 0.2 (≈ 0.0631 µg/mL) | 1.58 (≈ 0.499 µg/mL) | 0.2 (≈ 0.0631 µg/mL) | 0.2 (≈ 0.0631 µg/mL) | 0.1 (≈ 0.0316 µg/mL) | 0.1 (≈ 0.0316 µg/mL) | 0.03 (≈ 0.00947 µg/mL) |
| CC1(C)S[C@@H]2[C@H](NC(=O)[C@H](N)c3ccccc3)C(=O)N2[C@H]1C(=O)O [AMPICILLIN] |  |  |  | 1.43 (≈ 0.5 µg/mL) | < 0.72 | > 45.8 | > 45.8 | > 45.8 | > 45.8 | 5.72 (≈ 2 µg/mL) |
| O=C(Nc1ccc(Cl)c(Cl)c1)c1cc(Cl)ccc1O |  |  |  | 0.19 (≈ 0.0601 µg/mL) | 0.03 (≈ 0.0095 µg/mL) | 0.77 (≈ 0.244 µg/mL) | 0.77 (≈ 0.244 µg/mL) | 0.77 (≈ 0.244 µg/mL) | 0.09 (≈ 0.0285 µg/mL) | 0.79 (≈ 0.25 µg/mL) |
| CC(C)[C@H](NC(=O)c1ccc(Cl)cc1O)C(=O)Nc1ccc(Cl)c(Cl)c1 | 77 (≈ 32 µg/mL) | 77 (≈ 32 µg/mL) | 77 (≈ 32 µg/mL) | > 615 | 38.5 (≈ 16 µg/mL) | 2.4 (≈ 0.998 µg/mL) | 2.4 (≈ 0.998 µg/mL) | 4.81 (≈ 2 µg/mL) | 1.2 (≈ 0.499 µg/mL) | 2.4 (≈ 0.998 µg/mL) |
| O=C(Nc1ccccc1)c1cc(Cl)ccc1O | 16.1 (≈ 4 µg/mL) | 64.6 (≈ 16 µg/mL) | 64.6 (≈ 16 µg/mL) | 1.01 (≈ 0.25 µg/mL) | > 1030 | 16.1 (≈ 4 µg/mL) | 16.1 (≈ 4 µg/mL) | 32.3 (≈ 8 µg/mL) | 32.3 (≈ 8 µg/mL) | 16.1 (≈ 4 µg/mL) |
| CC(C)[C@H](NC(=O)c1cc(Cl)ccc1O)C(=O)Nc1ccc(C(F)(F)F)cc1 | 38.6 (≈ 16 µg/mL) | 77.1 (≈ 32 µg/mL) | 77.1 (≈ 32 µg/mL) | > 617 | 4.82 (≈ 2 µg/mL) | 4.82 (≈ 2 µg/mL) | 4.82 (≈ 2 µg/mL) | 9.64 (≈ 4 µg/mL) | 2.41 (≈ 1 µg/mL) | 4.82 (≈ 2 µg/mL) |
| O=C(Nc1ccc(Cl)c(Cl)c1)c1ccc(Cl)cc1O | 3.16 (≈ 1 µg/mL) | 3.16 (≈ 1 µg/mL) | 12.6 (≈ 4 µg/mL) | 0.2 (≈ 0.0633 µg/mL) | 0.2 (≈ 0.0633 µg/mL) | 0.05 (≈ 0.0158 µg/mL) | 0.03 (≈ 0.0095 µg/mL) | 0.05 (≈ 0.0158 µg/mL) | ≤ 0.03 | 0.03 (≈ 0.0095 µg/mL) |
| O=C(Nc1ccc(Cl)cc1)c1cc(Cl)ccc1O | 7.08 (≈ 2 µg/mL) | 7.08 (≈ 2 µg/mL) | 28.4 (≈ 8 µg/mL) | 3.54 (≈ 0.999 µg/mL) | 14.2 (≈ 4 µg/mL) | 56.7 (≈ 16 µg/mL) | 28.4 (≈ 8 µg/mL) | 56.7 (≈ 16 µg/mL) | 14.2 (≈ 4 µg/mL) | 28.4 (≈ 8 µg/mL) |
| Cc1ccc(NC(=O)c2cc(Cl)ccc2O)cc1 | 30.6 (≈ 8 µg/mL) | 61.1 (≈ 16 µg/mL) | > 978 | 1.91 (≈ 0.5 µg/mL) | > 978 | > 978 | > 978 | > 978 | 30.6 (≈ 8 µg/mL) | > 978 |
| O=C(Nc1ccc([N+](=O)[O-])cc1)c1cc(Cl)ccc1O | ≤ 0.43 | 3.42 (≈ 1 µg/mL) | 13.7 (≈ 4 µg/mL) | 0.03 (≈ 0.00878 µg/mL) | 1.71 (≈ 0.5 µg/mL) | 1.71 (≈ 0.5 µg/mL) | 0.85 (≈ 0.249 µg/mL) | 1.71 (≈ 0.5 µg/mL) | 0.85 (≈ 0.249 µg/mL) | 0.85 (≈ 0.249 µg/mL) |
| Cc1ccc(NC(=O)c2cc(Cl)ccc2OC(=O)[C@@H](NC(=O)OCc2ccccc2)C(C)C)cc1 | 129 (≈ 63.9 µg/mL) | 259 (≈ 128 µg/mL) | 259 (≈ 128 µg/mL) | 4.04 (≈ 2 µg/mL) |  |  |  |  | 32.3 (≈ 16 µg/mL) | 32.3 (≈ 16 µg/mL) |
| NNC(=O)c1ccncc1 [ISONIAZID] |  | 467 (≈ 64 µg/mL) | 117 (≈ 16 µg/mL) |  |  |  |  |  |  |  |
| O=C(O)c1cn(C2CC2)c2cc(N3CCNCC3)c(F)cc2c1=O [CIPROFLOXACIN] |  |  |  |  |  | > 48.3 | > 48.3 | > 48.3 |  | > 48.3 |
